Laboratory results from ChEMBL document CHEMBL1134280, “Discovery and biological evaluation of a new family of potent inhibitors of the dual specificity protein phosphatase Cdc25” (J Med Chem, 2001).

Legend:
[1] = molecular target: T1, M-phase inducer phosphatase 2 (Homo sapiens, UniProt P30305); test: Inhibitory activity against recombinant human cell division cycle 25B
T1 sequence (P30305 whole entry): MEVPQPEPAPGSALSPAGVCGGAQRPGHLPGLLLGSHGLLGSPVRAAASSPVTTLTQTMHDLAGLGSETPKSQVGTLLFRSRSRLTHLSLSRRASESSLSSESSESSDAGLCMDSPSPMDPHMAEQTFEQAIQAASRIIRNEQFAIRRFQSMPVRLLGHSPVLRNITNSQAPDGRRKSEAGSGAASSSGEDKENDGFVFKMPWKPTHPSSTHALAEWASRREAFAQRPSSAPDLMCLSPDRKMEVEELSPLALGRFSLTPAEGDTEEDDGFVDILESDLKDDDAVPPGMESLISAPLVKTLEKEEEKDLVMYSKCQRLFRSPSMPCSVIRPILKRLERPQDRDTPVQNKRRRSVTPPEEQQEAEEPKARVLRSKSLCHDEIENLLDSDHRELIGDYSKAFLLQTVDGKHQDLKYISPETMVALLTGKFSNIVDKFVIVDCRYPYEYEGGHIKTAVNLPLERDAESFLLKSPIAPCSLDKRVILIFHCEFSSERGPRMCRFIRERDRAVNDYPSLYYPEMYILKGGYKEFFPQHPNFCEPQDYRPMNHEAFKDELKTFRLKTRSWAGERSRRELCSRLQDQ
Method in brief: (§1)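 GST-fusion enzyme (Cdc25B₂, VHR) or human recombinant PTP1B, with O-methyl fluorescein phosphate as substrate in a miniaturized microtiter format. IC50 values were taken from concentration–response data.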

[2] = molecular target: T2, Tyrosine-protein phosphatase non-receptor type 1 (Homo sapiens, UniProt P18031); test: Inhibitory Activity against Recombinant Human PTP1
T2 sequence (P18031 whole entry): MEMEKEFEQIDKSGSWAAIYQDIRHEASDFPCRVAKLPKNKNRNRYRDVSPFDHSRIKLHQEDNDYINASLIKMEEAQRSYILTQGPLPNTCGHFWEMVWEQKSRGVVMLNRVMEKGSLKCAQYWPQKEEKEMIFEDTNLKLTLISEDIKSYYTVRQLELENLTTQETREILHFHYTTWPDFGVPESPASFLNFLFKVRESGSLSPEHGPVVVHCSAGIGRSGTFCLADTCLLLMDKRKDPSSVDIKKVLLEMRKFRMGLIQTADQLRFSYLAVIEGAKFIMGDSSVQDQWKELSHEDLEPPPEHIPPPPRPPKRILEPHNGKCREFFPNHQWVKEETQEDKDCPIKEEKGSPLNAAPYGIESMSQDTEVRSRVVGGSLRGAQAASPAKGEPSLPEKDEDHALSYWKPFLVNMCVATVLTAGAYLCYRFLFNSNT
Method in brief: as §1, with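 “format. After 60 min at ambient temperature, product fluorescence was read (excitation 485/20, emission 530/30).” for “format.”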

[3] = molecular target: Dual specificity protein phosphatase 3 (Homo sapiens, UniProt P51452); test: Inhibitory Activity against Recombinant Human VHR
Method in brief: as §1, with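 “format. After 60 min at ambient temperature, product fluorescence was read (excitation 485/20, emission 530/30).” for “format.”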

Chain of Dual specificity protein phosphatase 3 (P51452 whole entry): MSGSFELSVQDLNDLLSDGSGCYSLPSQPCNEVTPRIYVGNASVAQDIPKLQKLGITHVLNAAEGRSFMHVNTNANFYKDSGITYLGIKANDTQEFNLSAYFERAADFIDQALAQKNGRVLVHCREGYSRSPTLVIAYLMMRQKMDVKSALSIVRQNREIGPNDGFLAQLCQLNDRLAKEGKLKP

SMILES	IC50 [1] [µM]	IC50 [2] [µM]	IC50 [3] [µM]
CCCCCCOc1ccc(NC2=C(Cl)C(=O)c3cccnc3C2=O)cc1	0.93	> 10	> 10
O=C1/C(=N\C(Cc2c[nH]c3ccccc23)C(=O)O)C(Cl)=C(O)c2cccnc21 (centres undefined)	16	> 10	> 10
O=C1C(NCCN2CCOCC2)=C(Cl)C(=O)c2ncccc21	0.82	> 10	> 10
O=C1C(Cl)=C(NCCc2c[nH]c3ccccc23)C(=O)c2ncccc21	5.1	> 10	> 10
O=C1C=CC(=O)c2ncccc21	3	> 10	> 10
O=C1C(Cl)=C(Cl)C(=O)c2ncccc21	4.6	> 10	> 10
COC(=O)c1nc(-c2ccc3c(n2)C(=O)C(=N)C(OC)=C3O)c(N)c(-c2ccc(OC)c(OC)c2O)c1C	0.37	8.7	5.1
O=C1C(Cl)=C(NCCN2CCOCC2)C(=O)c2ncccc21		> 100	4
O=C1C(Cl)=C(Cl)C(=O)c2ncncc21	4.8	> 10	> 10
O=C1C(Cl)=C(Cl)C(=O)c2cnccc21	1.5	> 10	> 10
O=C1C(Cl)=C(N2CCN(CCOCCO)CC2)C(=O)c2ncccc21	0.9	> 10	> 10
O=C1C(Cl)=C(NCCN2CCOCC2)C(=O)c2cnccc21	0.59	> 10	> 10
O=C1C(Cl)=C(Cl)C(=O)c2cnncc21	8.9	> 10	> 10

Second part, the compound after the results:

IC50 [1] [µM]	IC50 [2] [µM]	IC50 [3] [µM]	SMILES
0.51	> 100	16	CC(/N=C1\C=C(O)c2cccnc2C1=O)C(O)c1ccccc1 (centres undefined)
0.43	9.8	1.1	O=C1C(Cl)=C(NCCN2CCOCC2)C(=O)c2cnncc21
0.67	> 10	> 10	CC(/N=C1\C=C(O)c2ncccc2C1=O)C(O)c1ccccc1 (centres undefined)
0.45	> 100	17	COc1cc(CC/N=C2\C=C(O)c3cccnc3C2=O)ccc1O
0.3			O=C1C(Cl)=C(NC2CCc3ccccc32)C(=O)c2ncccc21 (centres undefined)
0.64	8	8.5	O=C1/C(=N/CCc2cc(Br)c(O)c(Br)c2)C=C(O)c2cccnc21
